# According to ChEMBL document CHEMBL5678799 (Biochem J, 2009):
# Active and inactive are the calls of the source. The calls are words filed in the database; no cut-off is given here.
# Columns and labels:
# [1] = target: Homeodomain-interacting protein kinase 2 (Homo sapiens) (UniProt Q9H2X6); experiment: Inhibition of recombinant human N-terminal GST-tagged HIPK2 (165 to 564 residues) expressed in Escherichia coli assessed as remaining activity at 10 uM using MBP as substrate incubated for 30 mins in presence of [gamma-33P]ATP by filter binding method relative to control
# Procedure, shortened: (§1)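 Radiometric kinase panel run robotically at room temperature (21 °C) for 30 min, linear in time and enzyme. […] Activity is expressed as percent of control without compound, from triplicate determinations ± S.D.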
# MEF = experiment: Induction of cell cycle arrest in MEF cells assessed as accumulation at G1 phase at 3 uM incubated for 1 to 3 days by propidium iodide staining based flow cytometric analysis (reference value: 21.4 +/- 1.7%); format: toxicity; conditions: mouse, time 1-3 day
# [2] = target: Serine/threonine-protein kinase D1 (Homo sapiens) (UniProt Q15139); experiment: Inhibition of recombinant human N-terminal His6-tagged PKD1 (2 to 912 residues) expressed in baculovirus infected Sf21 cells assessed as remaining activity at 10 uM using KKLNRTLSVA as substrate incubated for 30 mins in presence of [gamma-33P]ATP by filter binding method relative to control
# Serine/threonine-protein kinase D1 (Homo sapiens), sequence (Q15139 whole entry, looked up, the tested form may be a part): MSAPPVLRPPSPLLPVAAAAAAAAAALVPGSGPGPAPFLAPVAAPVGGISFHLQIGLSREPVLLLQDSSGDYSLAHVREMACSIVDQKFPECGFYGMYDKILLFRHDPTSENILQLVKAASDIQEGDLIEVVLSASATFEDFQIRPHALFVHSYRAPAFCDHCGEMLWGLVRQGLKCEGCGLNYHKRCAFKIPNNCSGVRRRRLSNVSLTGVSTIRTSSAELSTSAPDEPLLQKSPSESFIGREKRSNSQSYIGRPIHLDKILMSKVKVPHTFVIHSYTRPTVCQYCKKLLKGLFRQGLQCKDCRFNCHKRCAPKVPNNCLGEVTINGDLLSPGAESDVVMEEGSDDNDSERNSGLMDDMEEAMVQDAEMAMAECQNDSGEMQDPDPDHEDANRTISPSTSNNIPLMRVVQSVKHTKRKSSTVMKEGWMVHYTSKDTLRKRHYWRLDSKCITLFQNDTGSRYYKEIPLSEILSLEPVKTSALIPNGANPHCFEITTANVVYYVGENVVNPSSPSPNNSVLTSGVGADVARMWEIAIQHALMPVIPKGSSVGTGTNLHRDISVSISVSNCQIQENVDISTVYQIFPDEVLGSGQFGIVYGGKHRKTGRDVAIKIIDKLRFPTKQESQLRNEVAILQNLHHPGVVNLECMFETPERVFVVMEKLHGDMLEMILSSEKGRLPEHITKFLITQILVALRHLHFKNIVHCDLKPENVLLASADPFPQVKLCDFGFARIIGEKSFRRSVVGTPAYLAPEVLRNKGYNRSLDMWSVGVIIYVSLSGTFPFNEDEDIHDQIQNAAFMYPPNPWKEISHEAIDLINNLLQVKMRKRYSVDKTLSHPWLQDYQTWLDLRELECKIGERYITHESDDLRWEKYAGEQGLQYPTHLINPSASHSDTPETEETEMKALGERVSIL
# mTORC1 (Homo sapiens) [3] = target: T1, mTORC1 (Homo sapiens) (UniProt P42345+Q8N122+Q9BVC4); conditions: HEK293, dose 30-1000 nM, time 30.0 min
# T1 sequence (Q8N122 whole entry, looked up, other chains not shown, the tested form may be a part): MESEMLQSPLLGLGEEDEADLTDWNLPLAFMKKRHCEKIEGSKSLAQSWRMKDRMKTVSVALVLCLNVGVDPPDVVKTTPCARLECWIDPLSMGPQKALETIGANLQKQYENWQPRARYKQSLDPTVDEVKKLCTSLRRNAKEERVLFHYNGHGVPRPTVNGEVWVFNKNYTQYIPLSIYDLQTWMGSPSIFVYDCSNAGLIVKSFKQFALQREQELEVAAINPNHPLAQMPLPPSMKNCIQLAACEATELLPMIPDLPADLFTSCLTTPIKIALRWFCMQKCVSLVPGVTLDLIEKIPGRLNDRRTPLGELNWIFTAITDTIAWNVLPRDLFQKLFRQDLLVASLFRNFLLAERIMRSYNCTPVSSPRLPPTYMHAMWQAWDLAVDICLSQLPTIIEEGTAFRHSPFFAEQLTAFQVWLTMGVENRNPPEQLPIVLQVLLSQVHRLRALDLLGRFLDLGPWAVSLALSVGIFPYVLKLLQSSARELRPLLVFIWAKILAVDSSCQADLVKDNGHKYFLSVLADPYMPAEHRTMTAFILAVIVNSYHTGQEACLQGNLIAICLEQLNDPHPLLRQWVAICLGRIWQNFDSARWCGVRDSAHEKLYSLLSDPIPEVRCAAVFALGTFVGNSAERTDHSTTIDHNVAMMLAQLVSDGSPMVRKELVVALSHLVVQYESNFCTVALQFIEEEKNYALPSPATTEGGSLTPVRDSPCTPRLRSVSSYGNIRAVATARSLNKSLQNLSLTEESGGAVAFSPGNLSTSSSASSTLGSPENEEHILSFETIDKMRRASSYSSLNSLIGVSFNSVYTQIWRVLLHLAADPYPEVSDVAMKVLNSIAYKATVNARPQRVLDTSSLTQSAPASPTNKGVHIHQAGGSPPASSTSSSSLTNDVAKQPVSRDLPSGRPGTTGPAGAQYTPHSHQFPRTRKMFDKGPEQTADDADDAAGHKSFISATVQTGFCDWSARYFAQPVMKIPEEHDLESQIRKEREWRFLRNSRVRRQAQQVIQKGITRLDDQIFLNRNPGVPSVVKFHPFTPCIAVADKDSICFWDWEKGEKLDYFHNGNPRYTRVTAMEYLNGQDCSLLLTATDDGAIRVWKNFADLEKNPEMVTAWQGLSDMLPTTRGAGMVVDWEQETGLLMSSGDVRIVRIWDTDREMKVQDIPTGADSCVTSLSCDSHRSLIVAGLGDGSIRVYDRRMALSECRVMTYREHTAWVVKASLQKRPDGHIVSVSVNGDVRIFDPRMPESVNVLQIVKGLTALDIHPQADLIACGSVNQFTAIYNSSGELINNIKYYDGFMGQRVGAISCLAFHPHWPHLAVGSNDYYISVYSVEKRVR
# T1 sequence (Q9BVC4 whole entry, looked up, other chains not shown, the tested form may be a part): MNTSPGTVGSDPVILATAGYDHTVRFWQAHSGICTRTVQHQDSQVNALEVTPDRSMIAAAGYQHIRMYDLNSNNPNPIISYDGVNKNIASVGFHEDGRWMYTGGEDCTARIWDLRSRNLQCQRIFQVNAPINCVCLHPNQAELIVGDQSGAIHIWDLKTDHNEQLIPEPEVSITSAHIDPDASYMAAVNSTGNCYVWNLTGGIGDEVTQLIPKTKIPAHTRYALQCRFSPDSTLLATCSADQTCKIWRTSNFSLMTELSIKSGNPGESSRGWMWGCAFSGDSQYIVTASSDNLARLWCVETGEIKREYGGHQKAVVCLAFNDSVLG
# [4] = target: MAP kinase-interacting serine/threonine-protein kinase 1 (Homo sapiens) (UniProt Q9BUB5); experiment: Inhibition of recombinant human N-terminal GST-tagged C-terminal His6-tagged MNK1 (2 to 424 residues) expressed in Escherichia coli assessed as remaining activity at 10 uM using eIF4E as substrate incubated for 30 mins in presence of [gamma-33P]ATP by filter binding method relative to control
# [5] = target: Tyrosine-protein kinase Yes (Homo sapiens) (UniProt P07947); experiment: Inhibition of recombinant human N-terminal His6-tagged YES1 (1 to 543 residues) expressed in baculovirus infected Sf21 cells assessed as remaining activity at 10 uM using Poly(Glu,Tyr) as substrate incubated for 30 mins in presence of [gamma-33P]ATP by filter binding assay relative to control
# Procedure, shortened: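 Radiometric panel assay run robotically at 21 °C for 30 min, linear in time and enzyme. […] Activity is expressed as percentage of the compound-omitted control, averaged from triplicates ± S.D.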
# [6] = target: Mitogen-activated protein kinase 1 (Homo sapiens) (UniProt P28482); experiment: Inhibition of recombinant human N-terminal GST-tagged ERK2 (2 to 360 residues) expressed in Escherichia coli assessed as remaining activity at 10 uM using MBP as substrate incubated for 30 mins in presence of [gamma-33P]ATP by filter binding method relative to control
# Procedure, shortened: (§2)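 Incubation was 30 min at room temperature (21 °C) under conditions linear with time and enzyme amount. Activity is reported as percent of control lacking compound, triplicate mean ± S.D.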
# [7] = target: Maternal embryonic leucine zipper kinase (Homo sapiens) (UniProt Q14680); experiment: Inhibition of recombinant human N-terminal GST/C-terminal His6-tagged MELK (2 to 651 residues) expressed in Escherichia coli assessed as remaining activity at 1 uM using KKLNRTLSFAEPG as substrate incubated for 30 mins in presence of [gamma-33P]ATP by filter binding method relative to control; procedure, shortened: as §2
# Maternal embryonic leucine zipper kinase (Homo sapiens), sequence (Q14680 whole entry, looked up, the tested form may be a part): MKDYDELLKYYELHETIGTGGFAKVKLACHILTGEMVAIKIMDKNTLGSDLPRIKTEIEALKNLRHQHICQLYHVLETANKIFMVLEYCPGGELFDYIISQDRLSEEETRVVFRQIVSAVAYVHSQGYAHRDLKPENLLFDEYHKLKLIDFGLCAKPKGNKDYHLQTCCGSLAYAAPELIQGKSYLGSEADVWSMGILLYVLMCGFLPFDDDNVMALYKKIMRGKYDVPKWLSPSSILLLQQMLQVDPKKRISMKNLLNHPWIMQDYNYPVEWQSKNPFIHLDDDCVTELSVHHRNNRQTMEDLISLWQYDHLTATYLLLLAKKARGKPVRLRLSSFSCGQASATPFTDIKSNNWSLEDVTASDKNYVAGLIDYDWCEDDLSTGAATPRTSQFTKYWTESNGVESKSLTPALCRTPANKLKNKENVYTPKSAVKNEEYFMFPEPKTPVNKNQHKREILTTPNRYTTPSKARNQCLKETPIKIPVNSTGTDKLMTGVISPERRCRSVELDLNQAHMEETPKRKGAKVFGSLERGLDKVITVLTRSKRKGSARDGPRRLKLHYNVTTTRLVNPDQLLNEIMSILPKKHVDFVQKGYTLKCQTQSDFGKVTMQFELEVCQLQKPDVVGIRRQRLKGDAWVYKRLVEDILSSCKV
# [8] = target: Mitogen-activated protein kinase; ERK1/ERK2 (Homo sapiens) (UniProt P27361+P28482); experiment: Inhibition of ERK1/2 in serum starved/PMA-stimulated HEK293 cells assessed as reduction in RSK phosphorylation at S227 residues at 1 uM incubated for 30 mins by immunoblot analysis; format: cell-based
# [9] = target: Inhibitor of nuclear factor kappa-B kinase subunit epsilon (Homo sapiens) (UniProt Q14164); experiment: Inhibition of recombinant human N-terminal GST-tagged IKKepsilon (1 to 716 residues) expressed in baculovirus infected Sf21 cells assessed as remaining activity at 1 uM using MBP as substrate incubated for 30 mins in presence of [gamma-33P]ATP by filter binding method relative to control; procedure, shortened: as §2
# Inhibitor of nuclear factor kappa-B kinase subunit epsilon (Homo sapiens), sequence (Q14164 whole entry, the tested form may be a part): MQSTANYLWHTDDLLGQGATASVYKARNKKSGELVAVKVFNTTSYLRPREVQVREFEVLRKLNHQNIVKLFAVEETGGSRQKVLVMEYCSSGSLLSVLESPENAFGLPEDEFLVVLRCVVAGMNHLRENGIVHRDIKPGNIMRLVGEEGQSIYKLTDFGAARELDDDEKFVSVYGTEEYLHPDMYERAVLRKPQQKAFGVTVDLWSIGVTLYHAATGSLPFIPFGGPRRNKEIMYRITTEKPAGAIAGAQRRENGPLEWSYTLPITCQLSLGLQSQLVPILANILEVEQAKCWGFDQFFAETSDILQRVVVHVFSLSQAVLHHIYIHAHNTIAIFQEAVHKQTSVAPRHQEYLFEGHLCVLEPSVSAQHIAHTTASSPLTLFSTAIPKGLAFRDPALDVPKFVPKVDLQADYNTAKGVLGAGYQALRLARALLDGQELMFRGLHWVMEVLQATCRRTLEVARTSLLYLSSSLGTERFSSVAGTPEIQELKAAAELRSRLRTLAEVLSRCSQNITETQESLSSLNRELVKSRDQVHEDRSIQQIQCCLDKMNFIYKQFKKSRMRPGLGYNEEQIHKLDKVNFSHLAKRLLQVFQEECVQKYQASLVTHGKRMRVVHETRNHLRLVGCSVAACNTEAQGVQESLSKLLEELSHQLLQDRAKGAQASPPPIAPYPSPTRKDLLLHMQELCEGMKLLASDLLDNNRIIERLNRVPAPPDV
# [10] = tested on: Serine/threonine-protein kinase Sgk1 (Homo sapiens), O00141 [S422D]; experiment: Inhibition of recombinant human His6-tagged SGK1 S422D mutant (60 to 431 residues) expressed in baculovirus infected Sf21 cells assessed as remaining activity at 10 uM using GRPRTSSFAEGKK as substrate incubated for 30 mins in presence of [gamma-33P]ATP by filter binding method relative to control
# Procedure, shortened: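 Incubations ran robotically for 30 min at room temperature (21 °C) under linear conditions. Results are percent activity remaining versus controls without compound, as the mean of triplicates ± S.D.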
# [11] = target: Serine/threonine-protein kinase PAK 4 (Homo sapiens) (UniProt O96013); experiment: Inhibition of recombinant human N-terminal GST-tagged PAK4 (2 to 519 residues) expressed in Escherichia coli assessed as remaining activity at 10 uM using RRRLSFAEPG as substrate incubated for 30 mins in presence of [gamma-33P]ATP by filter binding method relative to control; procedure, shortened: as §1
# mTORC1 (Homo sapiens) [12] = target: T1, mTORC1 (Homo sapiens); conditions: HEK293, dose 30.0 nM, time 30.0 min
# [13] = target: Mitogen-activated protein kinase 11 (Homo sapiens) (UniProt Q15759); experiment: Inhibition of recombinant human N-terminal GST-tagged P38beta (1 to 364 residues) expressed in Escherichia coli assessed as remaining activity at 1 uM using MBP as substrate incubated for 30 mins in presence of [gamma-33P]ATP by filter binding method relative to control
# Procedure, shortened: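 Panel assays were run for 30 min at 21 °C, within the linear range for time and enzyme. […] Results are percent activity remaining relative to compound-free control, averaged from triplicate ± S.D.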
# [14] = target: MAP/microtubule affinity-regulating kinase 3 (Homo sapiens) (UniProt P27448); experiment: Inhibition of recombinant human N-terminal His6-tagged MARK3 (2 to 729 residues) expressed in baculovirus infected Sf21 cells assessed as remaining activity at 10 uM using CHKtide as substrate incubated for 30 mins in presence of [gamma-33P]ATP by filter binding method relative to control
# [15] = target: Mitogen-activated protein kinase 9 (Homo sapiens) (UniProt P45984); experiment: Inhibition of recombinant human N-terminal His6-tagged JNK2alpha2 (1 to 424 residues) expressed in baculovirus infected Sf21 cells assessed as remaining activity at 10 uM using ATF2 as substrate incubated for 30 mins in presence of [gamma-33P]ATP by filter binding method relative to control
# Mitogen-activated protein kinase 9 (Homo sapiens), sequence (P45984 whole entry, looked up, the tested form may be a part): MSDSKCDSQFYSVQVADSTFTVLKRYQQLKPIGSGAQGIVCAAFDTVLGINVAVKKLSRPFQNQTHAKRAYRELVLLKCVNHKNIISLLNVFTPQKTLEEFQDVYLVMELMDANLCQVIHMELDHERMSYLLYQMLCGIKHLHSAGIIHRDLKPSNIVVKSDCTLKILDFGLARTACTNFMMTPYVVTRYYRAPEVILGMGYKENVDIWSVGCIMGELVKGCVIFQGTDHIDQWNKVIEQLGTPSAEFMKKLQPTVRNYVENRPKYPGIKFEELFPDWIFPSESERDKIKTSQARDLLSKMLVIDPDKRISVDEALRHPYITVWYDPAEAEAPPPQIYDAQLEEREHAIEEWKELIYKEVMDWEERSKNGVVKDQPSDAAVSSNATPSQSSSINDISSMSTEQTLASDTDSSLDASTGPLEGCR
# [16] = target: Dual specificity mitogen-activated protein kinase kinase 1 (Homo sapiens) (UniProt Q02750); experiment: Inhibition of recombinant human MKK1 (2 to 393 residues) expressed in Escherichia coli assessed as remaining activity at 1 uM using MBP as substrate incubated for 30 mins in presence of [gamma-33P]ATP by filter binding method relative to control
# Dual specificity mitogen-activated protein kinase kinase 1 (Homo sapiens), sequence (Q02750 whole entry, the tested form may be a part): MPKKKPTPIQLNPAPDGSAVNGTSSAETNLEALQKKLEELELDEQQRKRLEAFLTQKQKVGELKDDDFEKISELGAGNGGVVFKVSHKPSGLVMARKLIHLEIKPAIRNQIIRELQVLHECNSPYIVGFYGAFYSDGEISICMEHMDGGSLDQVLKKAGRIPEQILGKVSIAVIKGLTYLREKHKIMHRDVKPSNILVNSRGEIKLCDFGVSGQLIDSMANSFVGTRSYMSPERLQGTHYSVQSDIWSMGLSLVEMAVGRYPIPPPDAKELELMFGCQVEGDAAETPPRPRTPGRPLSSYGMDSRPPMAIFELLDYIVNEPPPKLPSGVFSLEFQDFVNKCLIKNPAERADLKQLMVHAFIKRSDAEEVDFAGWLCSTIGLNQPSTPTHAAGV
# Procedure, shortened: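 Kinase panel run robotically at 21 °C for 30 min, linear in time and enzyme. […] Compound tested at 1 or 10 µM. Activity given as percentage of incubations without compound, mean of triplicates ± S.D.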
structure (smiles),measurement,setting,value
COc1ccc(-c2ccc3c(N4CCOCC4)nc(N4C[C@@H](C)O[C@@H](C)C4)nc3n2)cc1CO [Ku-0063794],Activity,[1],89%
same,Activity,MEF,42.4%
same,Activity,[2],101%
same,inhibition,mTORC1 (Homo sapiens) [3],Active
same,Activity,[4],75%
same,Activity,[5],90%
same,Activity,[6],92%
same,Activity,[7],91%
same,inhibition,[8],inactive
same,Activity,[9],99%
same,Activity,[10],64%
same,Activity,[11],75%
same,inhibition,mTORC1 (Homo sapiens) [12],50%
same,Activity,[13],106%
same,Activity,[14],93%
same,Activity,[15],103%
same,Activity,[16],96%
